One experiment concerns HA-Ras cells. Nature of the experiment: Cell viability of transformed astrocytes expressing HRAS G12V. The class given is cell-based, human. The following applies: read-out: EC50 (cell viability), 1% serum, 96h. A digest of the protocol: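 Human astrocytes immortalized with E6/E7/hTERT and transformed by HRAS G12V expression were treated with test compound in 1% serum for 96 h, then viability was measured. At least three independent biological replicates; experiments repeated at least three times; mean ± SD.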

The test system of the next experiment is M120. Nature of the experiment: Short-term cell viability of recurrent GSC line M120. The class given is cell-based, human. The following applies: YTX-7739 at 10 μM, TMZ 50–100μM.
The subject of experiment [1] is MGG8 orthotopic brain tumors. In words: Orthotopic MGG8 GSC mouse model: tumor growth and survival. In kind it is in vivo. The note with it: MGG8-bearing mice; YTX-7739 30 mg/kg, TMZ 5mg/kg, IP. A digest of the protocol: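 Fluc-expressing MGG8 GSCs (1–5 × 10⁴) implanted into left forebrain of male/female athymic nude mice; treatment began once tumors bioluminescence-detected (D-luciferin 150 mg/kg IP). Groups (n=8): vehicle (0.5% methylcellulose + 0.2% Tween80 in saline), test compound 30 mg/kg, TMZ 5 mg/kg (in 5% dextrose), or combination, IP. Tumor growth by bioluminescence; Kaplan-Meier survival, two-sided log-rank test; study ended at six months.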

For experiment [2], the system named is 83 GSC orthotopic brain tumors. Nature of the experiment: Orthotopic 83 GSC mouse model: tumor growth and survival. In kind it is in vivo. The note with it: 83-bearing mice; YTX-7739 30mg/kg, TMZ 10mg/kg, IP.

pEC50: −log10 of the molar value.

One may read the pEC50 as the EC50 on a negative log10 scale, so that one unit is a factor of ten. With `Cc1nnc(-c2ccc(N3CCC(Oc4cc(F)ccc4Cl)CC3)nn2)o1` [CAY10566], in the experiment on HA-Ras cells, the pEC50 is 7.73.

As for `Cn1nnc2c(C(N)=O)ncn2c1=O` [TMZ, Temozolomide], the short-term cell viability entry in the experiment on M120 is listed as “ineffective”. Further, in experiment [1], the survival came out at 106.5 days and the “survival percentage at six months after tumor implantation” value was 25%. In experiment [2], the median survival worked out at 32 days and the tumor growth entry was “initially delayed tumor growth”.

The values are drawn from paper PMC9942236 (Science translational medicine, 2023).
